Laboratory results taken from ChEMBL document CHEMBL1777700, “Inhibition of multi-drug resistant HIV-1 reverse transcriptase by nucleoside β-triphosphates” (Bioorg Med Chem Lett, 2011).
The source made the active and inactive calls. The rule behind the calls is not given here.

Key:
[1] = target: Human immunodeficiency virus type 1 reverse transcriptase (Human immunodeficiency virus 1) (UniProt Q72547); assay: Inhibition of wild type HIV1 recombinant reverse transcriptase p66/p51 heterodimer at 10 nM after 10 mins by gel-based radiolabeled primer extension assay
Outline: (§1)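 Purified p66/p51 HIV-1 RT (10 nM) was added to start reactions containing 50 nM of a 40 nt DNA template annealed to a 5′ end-labeled 22 nt DNA primer. The mix held 200 μM dNTPs, 10 mM Tris-HCl pH 8.0, 80 mM NaCl and 6 mM MgCl2. Reactions ran 10 min at 37 °C and were stopped with formamide gel-loading buffer. Inhibitor was tested at 10 nM–1 mM in tenfold steps, with a no-inhibitor lane.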

[2] = system: Human immunodeficiency virus type 1 reverse transcriptase (Human immunodeficiency virus 1), Q72547 [M184V,K65R,Y115F]; assay: Inhibition of NRTI-resistant HIV1 recombinant reverse transcriptase p66/p51 M184V/K65R/Y115F mutant at 10 uM after 10 mins by gel-based radiolabeled primer extension assay; outline: as §1
[3] = system: Human immunodeficiency virus type 1 reverse transcriptase (Human immunodeficiency virus 1), Q72547 [M184V,K65R,Y115F]; assay: Inhibition of NRTI-resistant HIV1 recombinant reverse transcriptase p66/p51 M184V/K65R/Y115F mutant at 10 nM after 10 mins by gel-based radiolabeled primer extension assay; outline: as §1
[4] = target: Human immunodeficiency virus type 1 reverse transcriptase (Human immunodeficiency virus 1) (UniProt Q72547); assay: Inhibition of NNRTI-resistant HIV1 recombinant reverse transcriptase p66/p51 heterodimer at 10 nM to 10 uM after 10 mins by gel-based radiolabeled primer extension assay
[5] = target: Human immunodeficiency virus type 1 reverse transcriptase (Human immunodeficiency virus 1) (UniProt Q72547); assay: Inhibition of NNRTI-resistant HIV1 recombinant reverse transcriptase p66/p51 heterodimer at 100 uM after 10 mins by gel-based radiolabeled primer extension assay; outline: as §1
[6] = target: Human immunodeficiency virus type 1 reverse transcriptase (Human immunodeficiency virus 1) (UniProt Q72547); assay: Inhibition of wild type HIV1 recombinant reverse transcriptase p66/p51 heterodimer at 10 to 100 uM after 10 mins by gel-based radiolabeled primer extension assay; outline: as §1
[7] = target: Human immunodeficiency virus type 1 reverse transcriptase (Human immunodeficiency virus 1) (UniProt Q72547); assay: Inhibition of wild type HIV1 recombinant reverse transcriptase p66/p51 heterodimer […] after 10 mins by gel-based radiolabeled primer extension assay
[8] = system: Human immunodeficiency virus type 1 reverse transcriptase (Human immunodeficiency virus 1), Q72547 [M184V,K65R,Y115F]; assay: Inhibition of NRTI-resistant HIV1 recombinant reverse transcriptase p66/p51 M184V/K65R/Y115F mutant at 100 uM after 10 mins by gel-based radiolabeled primer extension assay; outline: as §1
[9] = target: Human immunodeficiency virus type 1 reverse transcriptase (Human immunodeficiency virus 1) (UniProt Q72547); assay: Inhibition of NNRTI-resistant HIV1 recombinant reverse transcriptase p66/p51 heterodimer up to 1 mM after 10 mins by gel-based radiolabeled primer extension assay; outline: as §1

Q: How did the inhibition [1] turn out when `Nc1ncnc2c1ncn2[C@@H]1O[C@H](COP(=O)(OP(=O)(O)O)OP(=O)(O)O)[C@@H](O)[C@H]1O` was run?
A: Active

Q: What about the inhibition [2] of the same molecule?
A: Active

Q: What about the inhibition [3] of the same molecule?
A: Active

Q: What about the inhibition [4] of the same molecule?
A: inactive

Q: And the inhibition [5]?
A: Active

Q: What does the source list for `Cc1cn([C@H]2C[C@H](N=[N+]=[N-])[C@@H](COP(=O)(OP(=O)(O)O)OP(=O)(O)O)O2)c(=O)[nH]c1=O`?
A: inhibition [1]: Active; inhibition [2]: Active; inhibition [3]: Active; inhibition [4]: inactive; inhibition [5]: Active

Q: For `Cc1cn([C@H]2C[C@H](F)[C@@H](COP(=O)(OP(=O)(O)O)OP(=O)(O)O)O2)c(=O)[nH]c1=O`, which inhibition [6] is on record?
A: Active

Q: And the inhibition [7]?
A: Active

Q: What about the inhibition [8] of the same molecule?
A: Active

Q: What about the inhibition [9] of the same molecule?
A: Active

Q: Which inhibition [6] does the source give for `Cc1cn([C@H]2C=C[C@@H](COP(=O)(OP(=O)(O)O)OP(=O)(O)O)O2)c(=O)[nH]c1=O` here?
A: Active

Q: What about the inhibition [7] of the same molecule?
A: Active

Q: What about the inhibition [8] of the same molecule?
A: Active

Q: What about the inhibition [9] of the same molecule?
A: Active
